Only some compounds are listed: those with a hit (about 2.5% of all), similar ones and a draw of the others.
MsrA act: bovine MsrA enzyme activators, primary screen, biochemical, absorbance, HTS. activation, % at 10.6 µM. AID 602163, 2012. purified bovine MsrA, absorbance read-out. Methionine sulfoxide reductase A (Bos taurus). actives 0.3% (n = 360,000); in the data active = activation above about 7.5%;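 also: 0% = vehicle and 100% = reference activator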
NR2E3 ag-1: inhibitors of NR2E3-RetCOR corepressor binding, primary screen, NR2E3 agonist project, biochemical, TR-FRET, GST-NR2E3, biotin-RetCOR; Photoreceptor-specific nuclear receptor (Homo sapiens), Q9Y5X4; AID 2300, 2010; inhibition of corepressor binding, % at 4.78 µM; actives 0.12% (n = 320,000); 1536-well;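 active = percent inhibition above the cutoff of mean plus 3 SD of all tested compounds, set per screening campaign, cut at about 20% in these data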;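 also: 0% = DMSO wells and 100% = biotin wells as full block of FRET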
Target sequence (Q9Y5X4 whole entry, looked up): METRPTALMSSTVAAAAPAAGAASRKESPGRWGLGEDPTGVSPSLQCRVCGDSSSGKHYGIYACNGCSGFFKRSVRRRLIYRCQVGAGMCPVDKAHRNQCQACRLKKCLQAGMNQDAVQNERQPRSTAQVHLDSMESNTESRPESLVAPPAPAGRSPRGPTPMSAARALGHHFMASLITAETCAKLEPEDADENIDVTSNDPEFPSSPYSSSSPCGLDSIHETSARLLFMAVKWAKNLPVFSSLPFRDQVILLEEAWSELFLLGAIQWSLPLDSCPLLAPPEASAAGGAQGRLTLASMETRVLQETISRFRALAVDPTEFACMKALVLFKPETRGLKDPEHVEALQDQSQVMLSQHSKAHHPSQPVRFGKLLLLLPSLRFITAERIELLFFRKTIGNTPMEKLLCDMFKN
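Material: NR2E3–RetCOR corepressor complex / Incubation: Compound–protein incubation for 5 h at 4 °C / Dosing: compound at 4.8 µM, single dose / Detection: time-resolved FRET / Benchmarks: high control biotin, low control 0.6% DMSO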
NR2E3 ag-2: NR2E3 agonists in two-hybrid cells, primary screen, cell-based, luminescence, CHO-S, Gal4-NCOR/VP16-NR2E3; inhibition of corepressor binding, % at 3.98 µM; actives 0.35% (n = 360,000); luciferase;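 active = inhibition above the mean of all tested compounds plus 3 SD, cut at about 70% in these data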;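 also: 0% = DMSO with NR2E3 transfected cells and 100% = cells lacking NR2E3 construct; higher means lower luciferase signal from less NR2E3 corepressor binding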
MsrA inh: bovine MsrA enzyme inhibitors, primary screen, biochemical, absorbance, HTS. purified bovine MsrA, absorbance read-out. inhibition, % at 15.5 µM. actives 0.75% (n = 360,000). AID 651718, 2012. Methionine sulfoxide reductase A (Bos taurus); in the data active = inhibition above about 4.5%;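 also: 0% = vehicle wells with enzyme and 100% = reference inhibitor wells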
GalR3 antagonist: GalR3 antagonists in HEK293 cells, primary screen, cell-based, fluorescence readout. Galanin receptor type 3 (Homo sapiens), O60755. HEK293 GalR3-CNG cAMP membrane potential fluorescence; galR3 body fused to GalR1 C-terminus. inhibition, % at 3 µM. actives 0.44% (n = 360,000). AID 651719, 2012;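 active = inhibition above the screen-wide average plus 3 SD, cut at about 13% in these data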;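 also: forskolin and galanin both at EC90 stimulate the cells; cAMP rise reported by CNG channel membrane potential dye signal; 0% = forskolin plus galanin with DMSO and 100% = forskolin alone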
Target sequence (O60755 1-299 limits assumed): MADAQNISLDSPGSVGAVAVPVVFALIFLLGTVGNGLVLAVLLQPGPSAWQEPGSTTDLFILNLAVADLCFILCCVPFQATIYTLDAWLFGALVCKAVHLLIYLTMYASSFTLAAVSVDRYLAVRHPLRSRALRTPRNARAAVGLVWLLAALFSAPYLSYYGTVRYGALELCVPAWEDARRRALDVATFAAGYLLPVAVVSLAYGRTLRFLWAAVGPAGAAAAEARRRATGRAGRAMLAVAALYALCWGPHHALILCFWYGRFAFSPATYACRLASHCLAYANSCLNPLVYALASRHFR
NadD inh: inhibitors of S. aureus NadD, primary screen, biochemical, colorimetric, uHTS. Nicotinate-nucleotide adenylyltransferase NadD (Staphylococcus aureus N315). purified NadD enzyme, colorimetric absorbance read-out. inhibition, % at 20 µM. actives 0.78% (n = 360,000). AID 602399, 2012; in the data active = inhibition above about 26%
GalR3 conf: GalR3 antagonist hit confirmation, cell-based, fluorescence, triplicate; shares compounds with GalR3 antagonist; HEK293 GalR3 CNG cAMP biosensor, membrane potential fluorescence; galR3 fused to GalR1 carboxy tail; challenged with forskolin and galanin at EC90; inhibition, % at 3 µM; actives 59% (n = 1,600);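 active = inhibition above the primary screen's cutoff, the mean inhibition of all screened compounds plus 3 SD, cut at about 13% in these data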;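 also: 0% = forskolin plus galanin and 100% = forskolin alone with DMSO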
HEK-CNG parental: nonspecific cAMP agonists in parental HEK-CNG cells, counter-screen for GalR3 antagonist project, cell-based, fluorescence, high throughput | activation, % at 3 µM | AID 652268, 2013 | HEK293-CNG parental cells, cAMP membrane potential fluorescence; normalised: DMSO wells 0%, forskolin wells 100% | shares compounds with GalR3 antagonist | actives 10% (n = 1,600); in the data active = activation above about 1.3%
* marks the source's active call; other numbers are inactive results; . = no result shown.

SMILES | MsrA act | NR2E3 ag-1 | NR2E3 ag-2 | MsrA inh | GalR3 antagonist | NadD inh | GalR3 conf | HEK-CNG parental
COc1ccc(CC(=O)Nc2cccc(S(=O)(=O)N3CCOCC3)c2)cc1OC | 0 | -4 | 38 | 0 | 41* | 1 | 18* | 0
CCOC(=O)c1[nH]c(C)c(C(=O)N(CC)CC)c1C | -2 | -3 | -1 | 0 | 0 | 0 | . | .
CCCCNC(=O)COC(=O)c1c2c(nc3ccccc13)/C(=C/c1cccs1)CC2 | -4 | 3 | -42 | 1 | -9 | 19 | . | .
COc1ccc(C(O)c2nc3ccccc3n2C)cc1OC (stereo not given) | -2 | 0 | 40 | 0 | 95* | -2 | 33* | 0
O=C(NCc1ccc(Cl)cc1)C(=O)c1cn(CC(=O)N2CCOCC2)c2ccccc12 | -2 | -1 | -3 | 2 | 19* | 1 | 4 | 0
O=C1NC(=O)C(c2ccccc2[N+](=O)[O-])=C1Nc1ccc(O)c(Cl)c1 | -6 | 1 | -19 | 0 | 13* | -5 | 1 | 0
CCCC1=[N+](CC)CCn2c(C)ccc21 | -6 | 6 | 3 | 4 | -5 | 7 | . | .
CCOC(=O)c1cc2c(=O)n3ccccc3nc2n(Cc2ccco2)c1=NC(=O)c1ccccc1OC | -11 | 2 | 10 | -1 | -4 | 28 | . | .
CCC(CC)C(=O)N(C)c1c(C)nc2c(OCc3cc(Cl)cc(Cl)c3)cccn12 | 3 | . | 16 | 3 | -7 | 4 | . | .
COc1ccccc1CNc1nc(NC(C)C)nc2cc(-c3ccccc3)sc12 | -2 | . | -4 | 0 | -8 | 18 | . | .
Oc1ccc(C(c2nnnn2CCc2ccccc2)N2CCN(c3nc4ccccc4s3)CC2)cc1 (stereo not given) | -3 | 3 | -2 | 1 | 23* | 23 | 1 | -1
CC(C)Oc1ccc(F)cc1-c1cc(C(=O)NCc2cccs2)[nH]n1 | -1 | . | -18 | 0 | 23* | 3 | 0 | 1
N#Cc1c(NC(=O)CCN2C(=O)c3ccccc3C2=O)oc(-c2ccccc2)c1-c1ccccc1 | -1 | 4 | -9 | 1 | -6 | 1 | . | .
CCc1cc2c(=O)c(-c3nc4ccccc4n3C)c(C)oc2c(CN2CCN(C)CC2)c1O | . | 1 | . | . | . | . | . | .
Cc1cccc(C)c1NC(=O)CSc1nnc(NC(=O)C2CC2)s1 | -1 | 6 | 2 | 0 | -8 | -3 | . | .
CCOC(=O)N1CCC(NCCNC(=O)c2cccc(F)c2)CC1 | 0 | 0 | -26 | 0 | -4 | 1 | . | .
O=C(c1cnc(Cc2c[nH]c3ccccc23)c(I)c1)N1CCN(Cc2ccccc2)CC1 | 0 | . | 7 | 0 | -6 | 9 | . | .
CCCCOC(=O)C1CN(c2ccccc2)N=C1C(C)=O (stereo not given) | -3 | 6 | 12 | 0 | -6 | 1 | . | .
O=C(Nc1ccc2nc(-c3cccs3)[nH]c2c1)c1cccs1 | -2 | 3 | -45 | 2 | 2 | -6 | . | .
CCN(CC)CCN(C(=O)c1ccc2ncsc2c1)c1nc2cc3c(cc2s1)OCO3 | -1 | -1 | -135 | 3 | -2 | 8 | . | .
CN(/C=C/c1c([N+](=O)[O-])c(=O)n(C)c(=O)n1C)c1ccccc1 | -2 | -1 | 0 | 0 | -3 | -2 | . | .
CC(=O)Nc1ccc(S(=O)(=O)Oc2ccc(N3C(=O)C4CCCCC4C3=O)cc2)cc1 (stereo not given) | -2 | 1 | 39 | 2 | 42* | 0 | 39* | -1
Cc1ccc(-c2csc(NC(=O)C3CCN(S(=O)(=O)c4cccs4)CC3)n2)cc1 | -4 | -1 | -10 | 0 | 101* | -2 | 104* | 0
O=C(CSc1nc2ccccc2o1)Nc1ccc(N2CCOCC2)c(Cl)c1 | -2 | 3 | 5 | 2 | 92* | 4 | 109* | 0
Cc1ccc(C2C3=C(CC(C)(C)CC3=O)N=C3c4ccccc4C(=O)C32)cc1 (stereo not given) | 2 | 0 | -27 | 2 | 15* | 4 | 31* | 0
SMILES | MsrA act | NR2E3 ag-1 | NR2E3 ag-2 | MsrA inh | GalR3 antagonist | NadD inh | GalR3 conf | HEK-CNG parental
CCCOc1ccc(F)cc1-c1cc(C(=O)Nc2ccc(OC)nc2)[nH]n1 | -10 | . | -3 | . | . | 0 | . | .
CCOC(=O)C1=C(C)NC2=C(C(=O)CCC2)C1c1ccc(O)c(OCC)c1 (stereo not given) | -5 | -3 | 4 | 0 | 16* | -3 | 24* | 0
Cc1ccc(-c2nnc(COC(=O)c3cc(=O)[nH]c4ccccc34)o2)cc1 | -3 | 3 | -1 | 0 | 13* | 5 | 1 | 0
CCN(CC(=O)Nc1ccc(NC(C)=O)cc1)C(=O)C(c1ccccc1)c1ccccc1 | -3 | 2 | -3 | 1 | -4 | 0 | . | .
C(#Cc1ccccc1)C[N+]1(CC#Cc2ccccc2)CCCC1 | -1 | 2 | 9 | 0 | 1 | 4 | . | .
C(=N/n1c2ccccc2c2ccccc21)/c1ccco1 | -2 | 1 | -12 | 1 | -3 | -1 | . | .
Cc1ccc(S(=O)(=O)NCCC(=O)N2CCCC(C)C2)cc1 (stereo not given) | -4 | -1 | -3 | 0 | 0 | 2 | . | .
COCCCNC(=O)C(=O)Nc1ccc2c(c1)N(S(=O)(=O)c1cccs1)CCC2 | -1 | 2 | -3 | 2 | 16* | -4 | 6 | 2.1*
Cc1ccc(Cn2ncc3c(N4CCN(Cc5ccc(Cl)cc5)CC4)ncnc32)cc1 | 1 | 0 | -5 | 0 | 53* | 9 | 69* | 1
CC(=O)Nc1ccc(NC(=O)CSc2nnc(NC(=O)C3CC(=O)N(c4ccccc4)C3)s2)cc1 (stereo not given) | -1 | 2 | 5 | 0 | -2 | 2 | . | .
Cc1cc(C(=O)N2CCc3ccccc32)c2ccccc2n1 | -2 | -2 | -30 | 1 | -6 | 7 | . | .
COc1ccc(N2C(=O)CC(S/C(N)=N/N=C/c3ccnc4ccccc34)C2=O)cc1 (stereo not given) | . | 4 | . | . | . | . | . | .
CCCC(=O)OCCNc1cc(Sc2nc3ccccc3[nH]2)c2nonc2c1[N+](=O)[O-] | -9 | 0 | -8 | 1 | 26* | 5 | 35* | 0
CCCCCCCN(C(=O)CCl)c1cccc(C)c1 | -4 | -1 | -7 | -1 | -2 | -9 | . | .

Assay outcomes from PubChem.
